UCH37 inh: human UCH37 deubiquitinating enzyme inhibition; Q9Y5K5; purified proteasome/UCH37, Ub-AMC cleavage fluorescence; inhibition, % (concentration not given with the values); hit rate 0.33% among 330,000; AID 588478;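 active means mean inhibition over replicate wells above about 20%, limit read from the data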;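 further: 0% = compound-free wells with enzyme and 100% = wells lacking proteasome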
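system = Proteasome-associated human UCH37 deubiquitinase | amount = 0.15 nM proteasome as dispensed | medium = pH 7.4 Tris-HCl (50 mM) with ovalbumin, ATP-MgCl2, DTT | incubation = 30 min preincubation with enzyme, 25 min cleavage at room temperature | detection = AMC fluorescence 355/460 nm | read-out basis = percent inhibition | controls = no-proteasome and no-compound wells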
Arrestin-AP2 inh: human beta-arrestin and AP2 interaction inhibition; FITC-arrestin peptide / GST-AP2 beads, flow cytometry; AP2 beta2 appendage carries R879A mutation; inhibition, % at 10 µM; hit rate 0.31% among 340,000; AID 504490;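 active means inhibition above a set limit, near 3 SD of compounds lacking own fluorescence, cut at about 54% in these data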;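 further: plate controls were DMSO wells for no effect and 5 µM unlabelled arrestin peptide for full effect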
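System: GST-AP2 R879A glutathione beads. Medium: PBS with 0.05% Tween 20 and 0.1% BSA. Also added: FITC-arrestin peptide, 50 nM. Incubation: 12 min plus 1 h, RT. Measured by: high-throughput flow cytometry of beads, ex 488, em 535 nm. Evaluation: percent drop in bead-associated FITC signal.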
AHR act: human AHR activation; P35869; AHR-responsive luciferase reporter cells, luminescence; activation, % at 5 µM; hit rate 2.5% among 320,000; in the data active means activation above about 47%;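 further: 0% = vehicle wells and 100% = reference agonist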
PolyA inhibitor: inhibitors of polyadenylation in S. cerevisiae | S. cerevisiae SKY197-pL101 polyadenylation reporter, beta-gal luminescence; efflux-impaired pdr1/pdr3 knockout yeast; score 100 = 6 SD above DMSO | activity score, % at 12 µM | hit rate 0.02% among 300,000 | AID 1875;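 active means lowest replicate activity score at least 50, where 100 means six control SD above control mean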;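 further: yeast exposed to compound for 9 h at 30 °C; higher score means more reporter readthrough which indicates perturbed polyadenylation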
APOBEC3G inh: blocks human APOBEC3G single-stranded DNA deamination; recombinant A3G, ssDNA deamination FAM/TAMRA fluorescence; inhibition, % at 20 µM; AID 493012; hit rate 0.28% among 330,000;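 active means inhibition of at least 40% at 20 µM, with no more than 30% in the related APOBEC3A deaminase screen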;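 further: plate controls were DMSO wells with A3G for no effect and wells lacking A3G enzyme for full effect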
A3A deaminase: inhibitors of human APOBEC3A DNA deaminase | P31941 | recombinant A3A, FAM/TAMRA ssDNA deamination fluorescence | inhibition, % at 20 µM | hit rate 0.41% among 330,000 | AID 493011;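 active means at least 40% inhibition at 20 µM here, with at most 30% in a related deaminase screen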;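 further: plate controls were A3A with DMSO for no effect and wells lacking A3A enzyme for full effect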
Target sequence (P31941 whole entry, looked up): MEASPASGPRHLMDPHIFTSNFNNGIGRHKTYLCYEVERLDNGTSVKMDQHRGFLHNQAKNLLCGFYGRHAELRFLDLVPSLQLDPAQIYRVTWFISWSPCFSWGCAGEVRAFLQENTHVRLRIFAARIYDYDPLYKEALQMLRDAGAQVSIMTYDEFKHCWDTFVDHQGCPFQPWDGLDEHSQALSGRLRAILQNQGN
A3G conf: confirmation of human APOBEC3G DNA deaminase inhibitors. inhibition, % at 20 µM. hit rate 72% among 890. shares compounds with APOBEC3G inh. AID 493152. recombinant A3G ssDNA deaminase, UDG/FAM-TAMRA fluorescence;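 active means inhibition reaching a set limit in any replicate at 20 µM, the limit being 80% of the first screen's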
UDG ctr A3G: E. coli UDG inhibition in APOBEC3G counter-screen. 710 tested, under 10 active. UDG counterscreen, FAM/TAMRA oligo fluorescence. inhibition, % at 20 µM. shares compounds with APOBEC3G inh;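 active means compounds giving 40% or more inhibition at 20 µM in any one of the three replicates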;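 further: plate controls were DMSO wells with UDG and oligo for no effect and DMSO wells lacking both for full effect; inhibitors lower the FAM signal released by uracil excision and alkaline cleavage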
Target sequence (P12295 whole entry, looked up): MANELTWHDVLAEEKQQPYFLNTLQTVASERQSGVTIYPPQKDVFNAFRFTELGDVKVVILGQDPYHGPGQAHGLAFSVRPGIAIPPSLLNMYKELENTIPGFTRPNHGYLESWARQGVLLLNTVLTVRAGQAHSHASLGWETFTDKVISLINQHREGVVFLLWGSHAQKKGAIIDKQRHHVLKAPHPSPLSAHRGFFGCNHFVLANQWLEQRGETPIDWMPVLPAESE
* hit, by the source's call; i = inactive; / = no result shown. In the library only some 3.4% were active in any assay of this set; here they are far more common.

SMILES	UCH37 inh	Arrestin-AP2 inh	AHR act	PolyA inhibitor	APOBEC3G inh	A3A deaminase	A3G conf	UDG ctr A3G
COc1ccccc1NC(=O)CC(C)=NNC(=O)C12CC3CC(CC(C3)C1)C2	-3	/	/	/	/	/	/	/
CCCN(CCC)Cc1c(C(=O)NN=CCCc2ccccc2)nnn1-c1nonc1N	3	/	/	/	/	/	/	/
Cc1c(N2C(=O)/C(=C\c3ccccc3O)SC2=S)c(=O)n(-c2ccccc2)n1C	7	9	4	-11	56*	-2	75*	-1
Cc1cc(OCC(=O)N(C)c2ccccc2)cc2c1C(=O)CC(C)(C)O2	0	-28	3	-4	59*	2	1	/
CCN(N=Cc1cccs1)c1cc(=O)n(C)c(=O)[nH]1	18	/	/	/	/	/	/	/
COc1cc(/C=N/N2CCN(Cc3ccc(C)cc3)CC2)cc(OC)c1O	/	46	0	26	54*	1	-1	/
COc1ccccc1C=NNC(=O)c1ccc(C)nc1	3	/	/	/	/	/	/	/
COc1ccc(NC(=O)c2ccc(-n3cncn3)c([N+](=O)[O-])c2)cc1	4	6	-4	19	-3	-3	/	/
COC(=O)C1=C(C(=O)OC)SC2(S1)C(C(=O)OC)=C(C(=O)OC)SC1=C2c2cc(C)ccc2NC1(C)C	11	8	0	-9	45*	1	40*	-3
CC1(C)O[C@@H]2[C@H](O1)[C@@H](COS(=O)(=O)O)O[C@H]2n1c(=S)[nH]c2c(=O)[nH]c(N)nc21	2	3	4	/	49*	-2	74*	-2
S=c1nc(C2COc3ccccc3O2)[nH][nH]1 (stereo unspecified)	2	10	0	10	52*	1	71*	-3
O=C(CNC(=O)c1ccccc1)NN=C/C=C/c1ccccc1	8	/	/	/	/	/	/	/
O=C(Cc1ccccc1)Nn1c(-c2ccccc2)nc2ccccc2c1=O	0	-1	7	1	3	0	/	/
COCCn1c(SCC(=O)N2CCCc3ccccc32)nc2c(c1=O)SC(C)C2 (stereo unspecified)	5	19	0	13	82*	-1	-4	0
Cc1cc(C)c2c(=O)n(CC(=O)N3CCC(N4CCCCC4)CC3)sc2n1	4	19	-2	8	49*	-7	82*	0
O=C(CC1Sc2ncnn2C1=O)Nc1ccc(Br)cc1 (stereo unspecified)	3	11	3	0	41*	-1	70*	-3
COc1cnc(NS(=O)(=O)c2ccc(N)cc2)nc1	3	-2	-2	-1	50*	18	20*	-2
O=C(NC=NOCc1cccc(C(F)(F)F)c1)N1OC[C@@H]2COc3ccc4ccccc4c3[C@@H]21	6	/	/	/	/	/	/	/
Cc1ccc(NNC(=O)c2ccno2)c(C)c1	0	33	6	6	46*	-5	-1	-5
CCc1ccc(C=NNC(=O)c2cc(C)on2)s1	11	/	/	/	/	/	/	/
CCCCCCCCCCCCCCCC[n+]1ccc(/C=N/O)cc1	/	0	3	/	4	2	/	/
Cc1ccc(S(=O)(=O)NNC(=O)c2cc3cc4ccccc4nc3s2)cc1	-3	4	15	13	-1	0	/	/
CCCCNc1nc(Cl)nc(Nc2ccc(C)cc2)n1	8	-6	39	-19	2	0	/	/
CCC(=O)Nc1ccc(C(=O)CSc2nc(N)cc(N)n2)cc1	2	-9	3	-17	-5	-2	/	/
O=C(CN(Cc1ccco1)S(=O)(=O)c1ccccc1)NN=Cc1cccc(O)c1	1	/	/	/	/	/	/	/
CCOC(=O)/C(C#N)=C1/C=C(C)NC(c2ccccc2O)=N1	-58	9	36	-18	-10	-4	/	/
CC(=NNC(=O)NC12CC3CC(CC(C3)C1)C2)c1ccccc1	2	/	/	/	/	/	/	/
O=[N+]([O-])c1ccc(O)c(C=NNc2ncnc3c2cnn3-c2ccccc2)c1	4	/	/	/	/	/	/	/
Cc1nc(Nc2cccc(Cl)c2)c2oc3ccccc3c2n1	-110	-2	38	-77	-6	0	/	/

From PubChem BioAssay
